Laboratory results as given in ChEMBL document CHEMBL1124437, “Analogues of cisplatin derived from diaminodideoxytetritols. Synthesis and activity against the ADJ/PC6 plasmacytoma in mice” (J Med Chem, 1989).

Experiments:
[1] = Therapeutic index is the ratio of LD50 to ED90
Outline: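 In female Balb-C mice bearing subcutaneous ADJ/PC6 tumor, dosed ip or po at 5, 25, 125 and 625 mg per kg (six animals per dose). Therapeutic index is the 50% lethal dose divided by the dose causing 90% tumor regression (LD50/ED90).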

Mus musculus [2] = assay: Antitumor activity against ADJ/PC6 tumor subcutaneously implanted into female intraperitoneal compound administration; assay type: functional, organism-based
Outline: (§1)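 ADJ/PC6 plasmacytoma implanted subcutaneously in female Balb-C mice, with compound given by intraperitoneal injection. Four dose levels were tested (5, 25, 125 and 625 mg per kg), six mice per dose. LD50 is the 50% lethal dose, ED90 is the dose giving 90% tumor regression, and therapeutic index = LD50/ED90.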

Mus musculus [3] = assay: Compound was screened for antitumor activity against ADJ/PC6 tumor subcutaneously implanted into female intraperitoneal compound administration; assay type: functional, organism-based; outline: as §1

Substance	TI [1]	other results
CISPLATIN [listing 1 of 2 here]	8.1	
CISPLATIN [listing 2 of 2 here]		LD50 (Mus musculus [2]): 13 mg/kg
cis-dichloro(cis-5,6-diamino-1,3-dioxepane)platinum (II) [listing 1 of 2 here]	4.1	
cis-dichloro(cis-5,6-diamino-1,3-dioxepane)platinum (II) [listing 2 of 2 here]		LD50 (Mus musculus [3]): 41.5 mg/kg
